Assay: Inhibitory activity against MCP-1 induced Calcium flux in […]
Type: functional, cell-based
Details: Homo sapiens, THP-1
How it was run: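 THP-1 cells loaded 30 min with 4 µM Fluo-3 AM at 2 million cells/mL (RPMI, 20 mM HEPES, 0.1% BSA, 5 mM probenecid). Washed into HEPES saline with 1.25 mM CaCl2, 2.5 mM probenecid and 0.1% BSA. Plated at 150,000 cells/well, preincubated 20 min with compound, then stimulated with 10^-7 M hMCP-1. FLIPR fluorescence recorded from 10 s before to 2 min after; maximal signal used.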

Row | Structure (SMILES) | IC50
1 | CCC(c1ccc(Cl)c(Cl)c1)n1c(C(=O)O)cnc1S (stereo not given) | > 10 µM
2 | CCC(c1ccc(Cl)c(Cl)c1)n1c(S)nc(C)c1C(=O)OC (stereo not given) | 0.251 µM
3 | CCC(c1ccc(F)c(F)c1)n1c(C(=O)N2CCCCC2)cnc1S (stereo not given) | > 10 µM
4 | CCC(c1ccc(F)c(F)c1)n1c(C(=O)N2CCCC2)cnc1S (stereo not given) | > 10 µM
5 | COC(=O)c1cnc(S)n1C(c1ccc(Cl)c(Cl)c1)c1ccc(Cl)c(Cl)c1 | > 10 µM
6 | COC(=O)c1cnc(S)n1C(C)c1ccc(Cl)c(Cl)c1 (stereo not given) | 0.251 µM
7 | COC(=O)c1cnc(S)n1C(c1ccc(Cl)c(Cl)c1)C1CC1 (stereo not given) | 2 µM
8 | CCC(c1ccc(Cl)c(Cl)c1)n1c(C(=O)OC)cnc1S (stereo not given) | 0.2 µM
9 | CCC(c1ccc(Cl)c(Cl)c1)n1c(S)nc(C(=O)NC)c1C(=O)NC (stereo not given) | 0.398 µM
10 | CCC(c1cc(Cl)cc(Cl)c1)n1c(C(=O)OC)cnc1S (stereo not given) | > 10 µM
11 | COCC(c1ccc(Cl)c(Cl)c1)n1c(C(=O)OC)cnc1S (stereo not given) | 0.316 µM
12 | CC[C@H](c1ccc(Cl)c(Cl)c1)n1c(C(=O)OC)cnc1S | 1.58 µM
13 | CCC(c1ccc(C(F)(F)F)c(F)c1)n1c(C(=O)OC)cnc1S (stereo not given) | 2 µM
14 | CCOC(=O)c1cnc(S)n1C(CC)c1ccc(F)c(F)c1 (stereo not given) | 0.316 µM
15 | CCC(c1ccc(OC)c(OC)c1)n1c(C(=O)OC)cnc1S (stereo not given) | > 10 µM
16 | CCC(c1ccc(F)c(F)c1)n1c(C(=O)OC)cnc1S (stereo not given) | 1.26 µM
17 | CCC(c1cc(F)cc(F)c1)n1c(C(=O)OC)cnc1S (stereo not given) | > 10 µM
18 | CC[C@@H](c1ccc(Cl)c(Cl)c1)n1c(S)nc(C(=O)OC)c1C(=O)OC | 0.00794 µM
19 | CCC(c1ccc(Cl)c(Cl)c1)n1c(C(N)=O)cnc1S (stereo not given) | 0.0501 µM
20 | CCC(c1ccc(Cl)c(Cl)c1)n1c(C(=O)OC(C)C)cnc1S (stereo not given) | 0.316 µM
21 | CCC(c1cccc(Oc2ccccc2)c1)n1c(C(=O)OC)cnc1S (stereo not given) | > 10 µM
22 | CCC(c1ccc(F)c(F)c1)n1c(C(N)=O)cnc1S (stereo not given) | 0.501 µM
23 | CCC(c1ccc(Cl)cc1)n1c(C(=O)OC)cnc1S (stereo not given) | > 10 µM
24 | CC[C@H](c1ccc(F)c(F)c1)n1c(S)nc(C(=O)OC)c1C(=O)OC | 2 µM
25 | CCC(c1ccc(F)c(F)c1)n1c(C(=O)NC)cnc1S (stereo not given) | 2 µM
26 | CCCCNC(=O)c1cnc(S)n1C(CC)c1ccc(F)c(F)c1 (stereo not given) | > 10 µM
27 | CC[C@H](c1ccc(Cl)c(Cl)c1)n1c(C(N)=O)cnc1S | 10 µM
28 | CCC(c1ccc(C(F)(F)F)cc1)n1c(C(=O)OC)cnc1S (stereo not given) | > 10 µM

Row | Structure (SMILES) | IC50
29 | CCC(c1ccc(Cl)c(Cl)c1)n1c(C#N)cnc1S (stereo not given) | 0.631 µM
30 | CCC(c1ccc(F)c(C(F)(F)F)c1)n1c(S)nc(C(=O)OC)c1C(=O)OC (stereo not given) | 0.1 µM
31 | CC[C@@H](c1ccc(Cl)c(Cl)c1)n1c(C(=O)OC)cnc1S | 0.126 µM
32 | CCC(c1ccc(Cl)c(Cl)c1)n1c(CO)cnc1S (stereo not given) | > 10 µM
33 | CCC(c1ccc(C)c(C)c1)n1c(C(=O)OC)cnc1S (stereo not given) | > 10 µM
34 | COC(=O)c1cnc(S)n1C(c1ccc(Cl)c(Cl)c1)C1CCCCC1 (stereo not given) | 10 µM
35 | CCC(c1ccc(F)c(F)c1)n1c(S)nc(C(=O)OC)c1C(=O)OC (stereo not given) | 0.01 µM
36 | CC[C@@H](c1ccc(Cl)c(Cl)c1)n1c(C(N)=O)cnc1S | 0.0398 µM
37 | COC(=O)c1cnc(S)n1C(C)(C)c1ccc(Cl)c(Cl)c1 | > 10 µM
38 | CC[C@@H](c1ccc(F)c(F)c1)n1c(S)nc(C(=O)OC)c1C(=O)OC | 0.00794 µM
39 | CCC(c1cccc(Cl)c1)n1c(C(=O)OC)cnc1S (stereo not given) | > 10 µM
40 | COC(=O)c1cnc(S)n1C(c1ccc(Cl)c(Cl)c1)c1cccs1 (stereo not given) | > 10 µM
41 | CCC(c1ccc(Cl)c(Cl)c1)n1c(C(=O)NC)cnc1S (stereo not given) | 0.316 µM
42 | CCC(c1ccc(F)c(F)c1)n1c(C(=O)N2CCOCC2)cnc1S (stereo not given) | > 10 µM
43 | CCC(c1ccc(F)c(F)c1)n1c(C(=O)NCC(C)C)cnc1S (stereo not given) | > 10 µM
44 | CCC(c1ccc(Cl)c(Cl)c1)n1c(S)nc(C(=O)O)c1C(=O)OC (stereo not given) | > 10 µM
45 | CCC(c1ccc(Cl)c(Cl)c1)n1c(S)nc(C(=O)OC)c1C#N (stereo not given) | 0.0398 µM
46 | CCC(c1ccc(Cl)c(Cl)c1)n1c(S)nc(C(N)=O)c1C#N (stereo not given) | 0.126 µM
47 | CCC(c1ccccc1Cl)n1c(C(=O)OC)cnc1S (stereo not given) | > 10 µM
48 | CCC(c1ccc(Cl)c(Cl)c1)n1c(S)nc(C(N)=O)c1C(N)=O (stereo not given) | 0.0631 µM
49 | CCC(c1ccc(F)c(C(F)(F)F)c1)n1c(C(=O)OC)cnc1S (stereo not given) | 1 µM
50 | CCC(c1ccc(Br)c(Br)c1)n1c(C(=O)OC)cnc1S (stereo not given) | 0.251 µM
51 | CCC(c1ccccc1)n1c(C(=O)OC)cnc1S (stereo not given) | > 10 µM
52 | CCC(c1ccc(Cl)c(Cl)c1)n1c(S)nc(C(=O)OC)c1C(=O)OC (stereo not given) | 0.01 µM
53 | CCCC(c1ccc(Cl)c(Cl)c1)n1c(C(=O)OC)cnc1S (stereo not given) | 0.158 µM
54 | CCC(c1ccc(Cl)c(Cl)c1)n1c(S)nc(C)c1C(=O)NC (stereo not given) | > 10 µM
55 | CCC(c1ccc(C(F)(F)F)c(F)c1)n1c(S)nc(C(=O)OC)c1C(=O)OC (stereo not given) | 0.02 µM
